Here are results for eleven compounds from ChEMBL document CHEMBL1123121, “Aminotetralone analogues of ketamine: synthesis and evaluation of hypnotic and locomotor properties in mice” (1985).

The subject of the test is Mus musculus. Briefly: Ability to cause […] in mice represented as no. of counts for each animal for a total of 90 min when 100 mg/kg dose was administered intraperitoneally. In kind it is functional. The settings on record: route intraperitoneal. In outline:
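Mice given the compound intraperitoneally at 100 mg kg-1, dissolved in distilled water; controls received 0.2 mL normal saline. Each mouse was placed on an electronic activity monitor and its counts were recorded for 90 min after injection. Counts per minute were taken as total counts divided by 90. Six animals per group, mean ± SEM, groups compared by Duncan's multiple-range test. Experiments were run between 13.00 and 17.00 h at 20-24 °C.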
Regarding `CC1(N2CCCCC2)c2ccccc2CCC1O` (stereo unspecified), the Counts turned out to be 21.6 min⁻¹.

`CC1(N2CCCCC2)C(=O)CCc2ccccc21` (stereo unspecified) returned a Counts of 4.4 min⁻¹.

Turning to `CNC1(c2ccccc2Cl)CCCCC1=O` (stereo unspecified) [KETAMINE], the Counts worked out at 94.3 min⁻¹.

As to `CNC1(C)C(=O)CCc2ccccc21` (stereo unspecified), the Counts was determined as 25.8 min⁻¹.

Turning to `CC1(N)c2ccccc2CCC1O` (stereo unspecified), the Counts was 16.2 min⁻¹.

For `CN(C)C1(C)C(=O)CCc2ccccc21` (stereo unspecified), the Counts was found to be 22.9 min⁻¹.

As to `CC1(N)C(=O)CCc2ccccc21` (stereo unspecified), the Counts came out at 27.2 min⁻¹.

In turn, `CC1(N)CCc2ccccc2C1=O` (stereo unspecified) came in with a Counts of 60.6 min⁻¹.

For `CN(C)C1(C)c2ccccc2CCC1O` (stereo unspecified), the Counts was found to be 37.5 min⁻¹.

Compound `CN(C)C1(C)CCc2ccccc2C1=O` (stereo unspecified) displayed a Counts of 67.1 min⁻¹.

`CNC1(C)c2ccccc2CCC1O` (stereo unspecified) gave a Counts of 20.2 min⁻¹.
